The results in this text go back to ChEMBL document CHEMBL2331284, “Synthesis and biological evaluation of 1,3,4-thiadiazole analogues as novel AChE and BuChE inhibitors” (Eur J Med Chem, 2013).

One test deals with Cholinesterase (Equus caballus, UniProt P81908). Briefly: Inhibition of equine serum BChE using butyrylthiocholine iodide as substrate after 10 mins by Ellman method. (In Ellman's method for cholinesterases, released thiocholine reacts with DTNB.)
Test [1] in a line: Selectivity ratio of IC50 for equine serum BChE to IC50 for electric eel AChE. The procedure, abridged:
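Modified Ellman assay for both enzymes: electric eel AChE with ATCh, or equine serum BuChE with BTCh; DTNB; 0.1 M potassium phosphate pH 8. Compound preincubated 10 min before substrate, absorbance rise at 412 nm at 1-min intervals, 37 °C. Seven concentrations (10⁻³–10⁻⁹ M) run in triplicate. IC50 from log dose–response; ratio = IC50(BuChE)/IC50(AChE).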

For a further test, the target named is Acetylcholinesterase (Electrophorus electricus, UniProt O42275). In words: Inhibition of electric eel AChE using […] as substrate after 10 mins by Ellman method.
Acetylcholinesterase, sequence (O42275 whole entry): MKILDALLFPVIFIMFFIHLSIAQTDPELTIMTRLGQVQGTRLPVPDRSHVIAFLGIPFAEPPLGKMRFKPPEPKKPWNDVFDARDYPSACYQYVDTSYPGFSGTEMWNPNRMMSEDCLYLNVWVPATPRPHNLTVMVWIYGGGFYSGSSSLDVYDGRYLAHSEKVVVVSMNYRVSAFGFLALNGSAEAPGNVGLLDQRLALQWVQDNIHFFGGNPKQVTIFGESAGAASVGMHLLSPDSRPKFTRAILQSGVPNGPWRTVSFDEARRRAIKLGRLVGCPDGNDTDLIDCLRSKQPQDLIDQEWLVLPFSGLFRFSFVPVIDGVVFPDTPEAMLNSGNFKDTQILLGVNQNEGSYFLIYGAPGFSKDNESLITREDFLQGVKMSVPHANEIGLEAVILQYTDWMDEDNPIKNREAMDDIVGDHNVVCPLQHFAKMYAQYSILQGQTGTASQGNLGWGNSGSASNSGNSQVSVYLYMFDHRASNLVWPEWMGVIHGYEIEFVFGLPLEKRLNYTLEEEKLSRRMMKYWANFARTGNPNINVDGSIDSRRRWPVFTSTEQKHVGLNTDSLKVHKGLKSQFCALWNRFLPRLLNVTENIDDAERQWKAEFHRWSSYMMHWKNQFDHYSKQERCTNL
Test [2] has as its target Acetylcholinesterase (Electrophorus electricus) (UniProt O42275). In words: Non-competitive inhibition of electric eel AChE using acetylcholine iodide as substrate at 0.10 to 0.14 uM by Lineweaver-Burk method.
The target is the same in test [3]. Particulars: at 0.12 to 0.17 µM.

Calls of active or inactive are those of the source. No cut-off for these calls is given here. Where only a bound is given, the exact number is not on record here.

Cholinesterase, sequence (P81908 whole entry): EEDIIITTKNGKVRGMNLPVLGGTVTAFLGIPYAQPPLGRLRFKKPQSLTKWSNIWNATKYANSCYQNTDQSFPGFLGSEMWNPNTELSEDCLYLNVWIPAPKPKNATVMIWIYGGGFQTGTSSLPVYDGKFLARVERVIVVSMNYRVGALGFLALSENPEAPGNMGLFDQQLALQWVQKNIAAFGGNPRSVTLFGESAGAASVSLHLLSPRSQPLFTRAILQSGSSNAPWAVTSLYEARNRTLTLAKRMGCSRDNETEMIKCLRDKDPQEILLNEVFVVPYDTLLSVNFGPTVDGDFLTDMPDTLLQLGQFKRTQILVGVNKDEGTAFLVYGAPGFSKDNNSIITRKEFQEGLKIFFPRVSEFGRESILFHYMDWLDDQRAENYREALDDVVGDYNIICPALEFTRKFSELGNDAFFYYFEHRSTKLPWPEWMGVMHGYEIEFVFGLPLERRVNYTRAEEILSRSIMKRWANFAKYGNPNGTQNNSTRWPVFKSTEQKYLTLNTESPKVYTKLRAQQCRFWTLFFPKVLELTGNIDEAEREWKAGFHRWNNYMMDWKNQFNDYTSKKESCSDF
Acetylcholinesterase (Electrophorus electricus), sequence (O42275 24-633 limits assumed): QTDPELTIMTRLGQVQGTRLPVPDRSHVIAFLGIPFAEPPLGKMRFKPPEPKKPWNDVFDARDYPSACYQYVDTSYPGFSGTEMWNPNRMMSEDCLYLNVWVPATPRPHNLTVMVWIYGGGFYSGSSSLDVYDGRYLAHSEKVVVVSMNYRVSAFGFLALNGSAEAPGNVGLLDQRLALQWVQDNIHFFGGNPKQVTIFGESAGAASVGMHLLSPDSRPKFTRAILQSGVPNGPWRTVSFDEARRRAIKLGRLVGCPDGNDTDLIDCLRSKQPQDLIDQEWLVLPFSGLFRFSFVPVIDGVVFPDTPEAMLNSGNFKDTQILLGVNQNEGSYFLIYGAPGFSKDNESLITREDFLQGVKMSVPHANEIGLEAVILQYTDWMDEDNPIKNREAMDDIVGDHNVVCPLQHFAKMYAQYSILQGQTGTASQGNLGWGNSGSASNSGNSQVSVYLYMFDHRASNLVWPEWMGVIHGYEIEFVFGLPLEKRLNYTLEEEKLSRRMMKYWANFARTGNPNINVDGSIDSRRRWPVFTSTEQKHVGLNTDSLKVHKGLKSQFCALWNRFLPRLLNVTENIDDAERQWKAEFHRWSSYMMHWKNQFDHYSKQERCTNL

Broadly, the IC50 is the midpoint of a concentration-inhibition curve. A lower IC50 goes with inhibition by little substance. For the molecule `O=[N+]([O-])c1ccccc1-c1nnc(-c2ccc(O)cc2O)s1`, the half-inhibitory concentration (IC50) against Cholinesterase was 57.3 µM; on Acetylcholinesterase, 2120 nM. Further, the Ratio IC50 in test [1] worked out at 27.
For `Cc1cc(-c2nnc(-c3ccc(O)cc3O)s2)ccc1[N+](=O)[O-]` the same measures were 148 µM, 20900 nM and 7.1.
For `COc1cccc(-c2nnc(-c3ccc(O)cc3O)s2)c1`, in that order: 27.3 µM, 1870 nM and 25.5.
For `COc1ccccc1-c1nnc(-c2ccc(O)cc2O)s1`, in that order: 212 µM, 26700 nM and 7.9.
`Oc1ccc(-c2nnc(-c3ccc(O)c(O)c3)s2)c(O)c1`: the half-inhibitory concentration (IC50) was 2.16 µM at Cholinesterase and 190 nM against Acetylcholinesterase. Also, the Ratio IC50 in test [1] came out at 11.4.
For `Oc1ccc(-c2nnc(-c3cc(Cl)ccc3Cl)s2)c(O)c1`, in that order: 19.1 µM, 112000 nM and 0.17.
For `Oc1ccc(-c2nnc(-c3ccccc3Br)s2)c(O)c1` the same measures were 0.29 µM, 60 nM and 4.8.
On to `CN(C)C(=O)Oc1cccc([N+](C)(C)C)c1` [NEOSTIGMINE BROMIDE], for which the IC50 on Cholinesterase is 0.07 µM; at Acetylcholinesterase, 50 nM. Also, the Ratio IC50 in test [1] turned out to be 1.4.
For `O=[N+]([O-])c1cccc(-c2nnc(-c3ccc(O)cc3O)s2)c1`, in that order: 32.1 µM, 670 nM and 47.9.
For `COc1ccc(OC)c(-c2nnc(-c3ccc(O)cc3O)s2)c1` the same measures were 63.3 µM, 1560 nM and 40.5.
As for `COc1cc(-c2nnc(-c3ccc(O)cc3O)s2)cc(OC)c1OC`, the values for the IC50 on Cholinesterase and against Acetylcholinesterase were 196 µM and 170 nM, respectively. For the same molecule, the Ratio IC50 in test [1] was determined as 1150.
For `Oc1ccc(-c2nnc(-c3ccc(Cl)cc3Cl)s2)c(O)c1`, in that order: greater than 500 µM, 128000 nM and greater than 3.9.
`Oc1ccc(-c2nnc(-c3ccc(C(F)(F)F)cc3)s2)c(O)c1`: the IC50 against Cholinesterase is 26.5 µM; at Acetylcholinesterase, 90 nM. For the same molecule, the inhibition entry in test [2] was “Active”. Also, the Ratio IC50 in test [1] was found to be 294.
`Cc1cccc(-c2nnc(-c3ccc(O)cc3O)s2)c1`: the results for the IC50 at Cholinesterase and at Acetylcholinesterase were 17 µM and 160 nM, respectively. For the same molecule, the Ratio IC50 in test [1] was 106. Besides, in test [3], the inhibition entry is “Active”.
In the case of `Oc1ccc(-c2nnc(-c3ccccc3F)s2)c(O)c1`, the IC50 at Cholinesterase is greater than 500 µM; against Acetylcholinesterase, 1070 nM. In addition, the Ratio IC50 in test [1] was greater than 467.
For `COc1ccc(-c2nnc(-c3ccc(O)cc3O)s2)cc1` the same measures were 96.3 µM, 2180 nM and 44.2.
For `COc1ccc(-c2nnc(-c3ccc(O)cc3O)s2)cc1OC`, in that order: greater than 500 µM, 19300 nM and greater than 25.9.
For `Oc1ccc(-c2nnc(-c3ccccc3Cl)s2)c(O)c1`, in that order: 196 µM, 1550 nM and 127.
With `Oc1ccc(-c2nnc(-c3cc(Cl)cc(Cl)c3)s2)c(O)c1`, the half-maximal inhibitory concentration (IC50) was greater than 500 µM on Cholinesterase and 45300 nM on Acetylcholinesterase. The Ratio IC50 in test [1] was greater than 11.1.
For `COc1cc(-c2nnc(-c3ccc(O)cc3O)s2)ccc1O` the same measures were 112 µM, 19200 nM and 5.9.
For `Nc1cccc(-c2nnc(-c3ccc(O)cc3O)s2)c1`, in that order: 84.3 µM, 1730 nM and 48.7.
For `Oc1ccc(-c2nnc(-c3ccc(O)cc3O)s2)c(O)c1` the same measures were 26.7 µM, 1890 nM and 14.2.
